Values after ≈ are worked out from the molar mass of the structure shown.
Assays:
Staphylococcus aureus [1] = experiment: Antibacterial activity against Staphylococcus aureus ATCC 29213 after 18 to 24 hrs by broth microdilution method; format: functional
In short: (§1)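 Broth microdilution per CLSI: serial 2-fold dilutions in Mueller-Hinton broth, compounds dissolved in DMSO; equal volume of inoculum at 1x10^6 CFU/mL added to each well; 37 C for 18-24 h. MIC = lowest concentration with no visible turbidity. Clinical S. aureus strains (MRSA and MSSA) were 12 recent isolates with characterized susceptibility.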

Enterococcus faecalis = experiment: Antibacterial activity against Enterococcus faecalis ATCC 29212 after 18 to 24 hrs by broth microdilution method; format: functional; in short: as §1
[2] = Cytotoxicity against human HepG2 cells assessed as cell viability at 100 ug/mL after 24 hrs by prestoblue assay; format: toxicity, cell-based; conditions: read-out: Activity
In short: (§2)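 HepG2 grown in DMEM with 10% heat-inactivated FBS on collagen; seeded at 45,000 cells/cm2, treated two days later for 24 h across 10-100 µg/mL. Viability read with resazurin-based PrestoBlue, 1 h at 37°C, absorbance 570 nm (reference 600 nm). Mean ± SEM, three experiments in triplicate, Student's t test.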

HepG2 [3] = experiment: Inhibition of MAO activity in human HepG2 cells at 10 ug/mL after 24 hrs by spectrophotometric method; format: cell-based
In short: (§3)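 HepG2 on collagen, seeded at 45,000 cells/cm2, dosed two days later at 10-100 µg/mL for 24 h. Lysate MAO was measured by Amplex Red/HRP H2O2 detection, 30 min at room temperature, absorbance 570 nm. Mean ± SEM of three experiments in triplicate.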

HepG2 [4] = experiment: Inhibition of MAO activity in human HepG2 cells at 100 ug/mL after 24 hrs by spectrophotometric method; format: cell-based; in short: as §3
Staphylococcus aureus [5] = experiment: Antibacterial activity against Staphylococcus aureus clinical isolate after 18 to 24 hrs by broth microdilution method; format: functional; in short: as §1
[6] = Cytotoxicity against human HepG2 cells assessed as decrease in cell viability at 10 ug/mL after 24 hrs by prestoblue assay; format: toxicity, cell-based; conditions: hepg2, 24 h; in short: as §2

Row | MIC (Staphylococcus aureus [1]) [µg/mL] | MIC (Enterococcus faecalis) [µg/mL] | MIC (Staphylococcus aureus [5]) [µg/mL] | MIC50 (Staphylococcus aureus [5]) [µg/mL] | MIC90 (Staphylococcus aureus [5]) [µg/mL] | Compound | viability at 24 h, 100 ug/mL [2] [%] | inhibition (HepG2 [3]) [%] | inhibition (HepG2 [4]) [%] | Activity [6]
1 | > 128 | > 128 | 32 to 128 (≈ 71.5 to 286 µM) | 64 (≈ 143 µM) | > 128 | CCNC(=O)C1C(=O)ON(C(=O)c2ccc(N3CCOCC3)c(F)c2)C1C1CCCCC1 (stereo not drawn) | 10 | 25 | 45 | Non-Toxic
2 | > 128 | > 128 | > 128 | > 128 | > 128 | CCNC(=O)C1C(=O)ON(C(=O)c2ccc(N3CCOCC3)c(F)c2)C1C(C)C (stereo not drawn) | 10 | 25 | 45 | Non-Toxic
3 | > 128 | > 128 | > 128 | > 128 | > 128 | CCNC(=O)C1=CCN(C(=O)c2ccc(N3CCOCC3)c(F)c2)[C@@H]1C(C)C | 10 | – | – | Non-Toxic
4 | > 128 | > 128 | > 128 | > 128 | > 128 | CCNC(=O)C1=CCN(C(=O)c2ccc(N3CCOCC3)c(F)c2)[C@H]1C(C)C | 20 | 25 | 45 | Non-Toxic

Row | Compound | MIC (Staphylococcus aureus [1]) [µg/mL] | MIC (Enterococcus faecalis) [µg/mL] | MIC (Staphylococcus aureus [5]) [µg/mL] | MIC50 (Staphylococcus aureus [5]) [µg/mL] | MIC90 (Staphylococcus aureus [5]) [µg/mL] | viability at 24 h, 100 ug/mL [2] [%] | inhibition (HepG2 [3]) [%] | inhibition (HepG2 [4]) [%] | Activity [6]
5 | CC(=O)NC[C@H]1CN(c2ccc(N3CCOCC3)c(F)c2)C(=O)O1 [LINEZOLID] | – | – | 1 to 4 (≈ 2.96 to 11.9 µM) | 2 (≈ 5.93 µM) | 2 (≈ 5.93 µM) | – | – | 15 | –
